ChEMBL document CHEMBL5154910, “Preventing Influenza A Virus Infection by Mixed Inhibition of Neuraminidase and Hemagglutinin by Divalent Inhibitors” (J Med Chem, 2022)
Calls of active or inactive are those of the source. The calls are words filed in the database; no cut-off is given here.

What was measured:
[1] = Inhibition of Influenza A virus (A/Anascrecca/Spain/1460/2008(H7N9)) recombinant Neuraminidase using MUNANA as substrate incubated for 60 mins by fluorescence based assay
Procedure, shortened: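 Recombinant soluble tetrameric NA (N9 from A/Anascrecca/Spain/1460/2008 or N1 from A/Wisconsin/09/2013) was made in HEK293T cells and purified on Strep-Tactin. Compounds were serially diluted 1:2 in 50 mM Tris-HCl, 4 mM CaCl2, pH 6.0, with a fixed non-saturating amount of NA. MUNANA was added to 100 μM final, 37 °C for 60 min, then stopped with glycine/ethanol at pH 10.7. Fluorescence read at ex 340/em 490 nm; […].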

Influenza A virus [2] = assay: Antiviral activity against Influenza virus A/Netherlands/602/2009 assessed as inhibition of virus-LAMP1 binding at 10 uM by biolayer interferometry streptavidin sensor based assay; format: functional, organism-based
Procedure, shortened: (§1)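 Biolayer interferometry was run at 30 °C in PBS with Ca/Mg, shaking at 1000 rpm. Streptavidin sensors were loaded to saturation with biotinylated LAMP1 carrying increased α2,6-linked sialic acids, then dipped into Neth09H1N1 virus mixed with variable compound concentrations. […] Controls had no compound, or OC only.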

MDCK-II = assay: Cytotoxicity against dog MDCK-II cells at 5 uM; format: toxicity, cell-based, Canis lupus familiaris
Procedure, shortened: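 MDCK-II monolayers were exposed to compound at the highest tested concentration of 5 μM in Opti-MEM at 37 °C, 5% CO2, for 4 days. Cytotoxicity was judged by microscopic inspection.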

Influenza A virus [3] = assay: Inhibition of Influenza virus A/Netherlands/602/2009 hemagglutinin assessed as reduction of virus-LAMP1 binding in presence of oseltamivir carboxylate by biolayer interferometry; procedure, shortened: as §1
[4] = Inhibition of Influenza virus A/Netherlands/602/2009 Neuraminidase using MUNANA as substrate incubated for 60 mins by fluorescence based whole virus assay
Procedure, shortened: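 Whole Neth09H1N1 virus served as the NA source in place of recombinant protein. Compounds were serially diluted 1:2 in 50 mM Tris-HCl, 4 mM CaCl2, pH 6.0, with a fixed non-saturating amount of virus. MUNANA was added to 100 μM final, 37 °C for 60 min, then stopped with 0.1 M glycine, 25% ethanol, pH 10.7. Fluorescence read at ex 340/em 490 nm; IC50 determined.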

C#CCCC[C@H](CC)O[C@@H]1CC(C(=O)O)=C[C@H](O)[C@H]1NC(C)=O
IC50 [1]: 2900 nM | inhibition (Influenza A virus [2]): Active | Activity (MDCK-II): Non-Toxic

CC[C@@H](CCCCc1cn([C@H]2[C@H](O)[C@@H](O)[C@H](n3cc(-c4ccc(-c5cn([C@H]6[C@H](O)[C@@H](O)[C@H](n7cc(-c8ccc(-c9cn([C@@H]%10O[C@H](CO)[C@@H](n%11cc(CCCC[C@H](CC)O[C@@H]%12OC(C(=O)O)=C[C@H](O)[C@H]%12NC(C)=O)nn%11)[C@H](O)[C@H]%10O)nn9)cc8)nn7)O[C@@H]6CO)nn5)cc4)nn3)O[C@@H]2CO)nn1)O[C@@H]1OC(C(=O)O)=C[C@H](O)[C@H]1NC(C)=O
inhibition (Influenza A virus [2]): Active | inhibition (Influenza A virus [3]): Active | Activity (MDCK-II): Non-Toxic

C#CCCCC[C@@H](CC)O[C@@H]1OC(C(=O)O)=C[C@H](O)[C@H]1NC(C)=O
IC50 [1]: 28200 nM

CC[C@@H](CCCCc1cn([C@H]2[C@H](OC(C)=O)[C@@H](OC(C)=O)[C@H](n3cc(CCCC[C@H](CC)O[C@@H]4OC(C(=O)O)=C[C@H](O)[C@H]4NC(C)=O)nn3)O[C@@H]2COC(C)=O)nn1)O[C@@H]1OC(C(=O)O)=C[C@H](O)[C@H]1NC(C)=O
Activity (MDCK-II): Non-Toxic

CC[C@@H](CCCCc1cn([C@H]2[C@H](O)[C@@H](O)[C@H](n3cc(-c4ccc(-c5cn([C@@H]6O[C@H](CO)[C@@H](n7cc(CCCC[C@H](CC)O[C@@H]8OC(C(=O)O)=C[C@H](O)[C@H]8NC(C)=O)nn7)[C@H](O)[C@H]6O)nn5)cc4)nn3)O[C@@H]2CO)nn1)O[C@@H]1OC(C(=O)O)=C[C@H](O)[C@H]1NC(C)=O
IC50 [1]: 3300 nM | IC50 [4]: 80 nM | inhibition (Influenza A virus [2]): Active | Activity (MDCK-II): Non-Toxic

CC[C@@H](CCCCc1cn([C@H]2[C@H](O)[C@@H](O)[C@H](n3cc(-c4ccc(-c5cn([C@@H]6O[C@H](CO)[C@@H](n7cc(-c8cc(O)c(-c9cn([C@@H]%10O[C@H](CO)[C@@H](n%11cc(-c%12ccc(-c%13cn([C@@H]%14O[C@H](CO)[C@@H](n%15cc(CCCC[C@H](CC)O[C@@H]%16OC(C(=O)O)=C[C@H](O)[C@H]%16NC(C)=O)nn%15)[C@H](O)[C@H]%14O)nn%13)cc%12)nn%11)[C@H](O)[C@H]%10O)nn9)cc8O)nn7)[C@H](O)[C@H]6O)nn5)cc4)nn3)O[C@@H]2CO)nn1)O[C@@H]1OC(C(=O)O)=C[C@H](N)[C@H]1NC(C)=O
inhibition (Influenza A virus [2]): Active | Activity (MDCK-II): Non-Toxic

CC[C@@H](CCCCc1cn([C@H]2[C@H](OC(C)=O)[C@@H](OC(C)=O)[C@H](n3cc(CCCC[C@H](CC)O[C@@H]4OC(C(=O)O)=C[C@H](O)[C@H]4NC(C)=O)nn3)O[C@@H]2CO)nn1)O[C@@H]1OC(C(=O)O)=C[C@H](O)[C@H]1NC(C)=O
IC50 [1]: 5200 nM | IC50 [4]: 1500 nM | Activity (MDCK-II): Non-Toxic

CCC(CC)O[C@@H]1C=C(C(=O)O)C[C@H](N)[C@H]1NC(C)=O [OSELTAMIVIR CARBOXYLATE]
Activity (MDCK-II): Non-Toxic

CCC(CC)O[C@@H]1OC(C(=O)O)=C[C@H](O)[C@H]1NC(C)=O
IC50 [1]: 470 nM
